# Measured values as given in ChEMBL document CHEMBL2176934 (J Med Chem, 2012).
# Calls of active or inactive are those of the source. The rule behind the calls is not given here.
# How the values were obtained:
# [1] = biological target: Voltage-gated inwardly rectifying potassium channel KCNH2 (Homo sapiens, UniProt Q12809); experiment: Inhibition of human ERG
# [2] = Inhibition of Cytochrome P450; type: ADME
# [3] = Inhibition of LPA-induced proliferation of HLF incubated for 1 hr prior to LPA-challenge measured after 48 hrs by BrdU incorporation assay; details: Homo sapiens
# [4] = biological target: T1, Lysophosphatidic acid receptor 1 (Homo sapiens, UniProt Q92633); experiment: Antagonist activity at human recombinant LPA1 expressed in chem-1 cells assessed as inhibition of LPA-induced intracellular calcium mobilization incubated for 30 mins prior to LPA-challenge measured over 100 secs by FLIPR assay; type: functional, cell-based
# T1 sequence (Q92633 whole entry): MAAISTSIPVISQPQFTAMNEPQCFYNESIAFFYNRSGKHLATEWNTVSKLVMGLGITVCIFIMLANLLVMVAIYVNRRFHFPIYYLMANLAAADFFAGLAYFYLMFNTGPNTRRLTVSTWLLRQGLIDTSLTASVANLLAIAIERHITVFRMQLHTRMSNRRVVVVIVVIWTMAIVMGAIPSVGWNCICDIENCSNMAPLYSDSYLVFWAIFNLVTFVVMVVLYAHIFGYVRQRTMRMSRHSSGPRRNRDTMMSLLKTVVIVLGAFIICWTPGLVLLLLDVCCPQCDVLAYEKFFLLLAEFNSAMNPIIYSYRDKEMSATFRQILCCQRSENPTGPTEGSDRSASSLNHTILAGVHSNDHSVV
# Summary of the method: (§1)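 Calcium-optimized Chem-1 cells stably expressing human LPA1 or LPA3 (parental line with ionomycin as counterscreen), seeded 10,000/well the day before. Calcium-4 dye in HBSS/20 mM HEPES/2.5 mM probenecid loaded 30 min at 37 °C; compound added, 30 min at room temperature in the dark; LPA (18:1) 1 μM final. Peak fluorescence read over 100 s; IC50 from 10-concentration 4-parameter logistic fit, mean of at least three runs.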
# [5] = biological target: T2, Lysophosphatidic acid receptor 3 (Homo sapiens) (UniProt Q9UBY5); experiment: Antagonist activity at human recombinant LPA3 expressed in chem-1 cells assessed as inhibition of LPA-induced intracellular calcium mobilization at 30 uM incubated for 30 mins prior to LPA-challenge measured over 100 secs by FLIPR assay; type: functional, cell-based; summary of the method: as §1
# T2 sequence (whole entry): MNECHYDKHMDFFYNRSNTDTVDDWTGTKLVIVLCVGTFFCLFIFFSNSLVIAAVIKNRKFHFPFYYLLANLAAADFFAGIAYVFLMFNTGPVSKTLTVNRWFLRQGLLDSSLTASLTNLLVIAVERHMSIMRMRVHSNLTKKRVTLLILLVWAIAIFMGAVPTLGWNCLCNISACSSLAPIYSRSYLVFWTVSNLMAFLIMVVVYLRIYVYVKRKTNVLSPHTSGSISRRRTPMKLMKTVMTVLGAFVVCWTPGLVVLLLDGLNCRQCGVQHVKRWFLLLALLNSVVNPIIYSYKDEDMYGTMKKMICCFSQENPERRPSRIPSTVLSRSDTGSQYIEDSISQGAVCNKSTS
# [6] = biological target: T1, Lysophosphatidic acid receptor 1; experiment: Antagonist activity at human recombinant LPA1 expressed in chem-1 cells assessed as inhibition of LPA-induced intracellular calcium mobilization at 30 uM incubated for 30 mins prior to LPA-challenge measured over 100 secs by FLIPR assay; type: functional, cell-based; summary of the method: as §1
# [7] = biological target: T1, Lysophosphatidic acid receptor 1; experiment: Antagonist activity at LPA1 in human lung fibroblasts assessed as inhibition of LPA-induced contraction after 18 hrs by 3D collagen gel contraction assay; type: functional
# Summary of the method: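 NHLFs (healthy nonsmoking donors, passages 5–9) at 2.5 × 10⁵ cells/well, mixed 1:4 with collagen lattice; gels polymerized 2 h at 37 °C, then basal medium with 0.1% FBS, 0.1% fatty acid-free BSA and vehicle or antagonist added. Gels detached, LPA (18:1) 15 μM added; after 18 h, contraction quantified by gel disc weight.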
# Sequence of Voltage-gated inwardly rectifying potassium channel KCNH2 (Q12809 whole entry): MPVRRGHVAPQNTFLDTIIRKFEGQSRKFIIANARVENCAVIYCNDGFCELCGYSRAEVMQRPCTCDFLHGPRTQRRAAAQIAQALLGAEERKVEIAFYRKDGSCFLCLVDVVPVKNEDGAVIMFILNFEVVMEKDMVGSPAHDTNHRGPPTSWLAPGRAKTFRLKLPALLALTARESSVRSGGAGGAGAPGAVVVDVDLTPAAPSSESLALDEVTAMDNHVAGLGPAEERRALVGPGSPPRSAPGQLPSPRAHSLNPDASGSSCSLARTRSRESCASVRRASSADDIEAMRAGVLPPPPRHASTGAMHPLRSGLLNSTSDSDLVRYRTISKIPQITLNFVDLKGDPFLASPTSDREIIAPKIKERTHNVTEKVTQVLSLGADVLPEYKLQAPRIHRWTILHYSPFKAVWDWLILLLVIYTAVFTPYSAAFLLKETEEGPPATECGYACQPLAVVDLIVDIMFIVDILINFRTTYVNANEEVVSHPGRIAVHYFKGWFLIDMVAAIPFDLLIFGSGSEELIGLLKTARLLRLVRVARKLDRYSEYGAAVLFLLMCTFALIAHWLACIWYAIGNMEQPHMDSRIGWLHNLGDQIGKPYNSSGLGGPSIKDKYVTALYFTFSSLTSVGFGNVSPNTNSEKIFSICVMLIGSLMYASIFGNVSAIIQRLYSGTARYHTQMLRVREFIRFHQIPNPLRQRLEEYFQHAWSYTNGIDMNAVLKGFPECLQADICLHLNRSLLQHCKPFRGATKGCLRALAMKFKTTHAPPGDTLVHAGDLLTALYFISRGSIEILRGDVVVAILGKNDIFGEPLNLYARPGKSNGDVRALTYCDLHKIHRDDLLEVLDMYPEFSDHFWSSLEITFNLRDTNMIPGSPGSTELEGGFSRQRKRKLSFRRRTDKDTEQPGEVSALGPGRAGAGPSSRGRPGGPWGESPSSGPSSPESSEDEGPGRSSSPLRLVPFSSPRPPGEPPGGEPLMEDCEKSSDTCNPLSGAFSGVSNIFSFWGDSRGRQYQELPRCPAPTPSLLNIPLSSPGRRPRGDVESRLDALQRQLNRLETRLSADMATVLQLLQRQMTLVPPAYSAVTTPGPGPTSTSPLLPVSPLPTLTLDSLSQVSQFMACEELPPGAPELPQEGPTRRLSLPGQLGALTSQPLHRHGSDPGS
SMILES,inhibition (INH) [1],inhibition (INH) [2],IC50 [3],IC50 [4],inhibition [5],inhibition [6],inhibition [7]
C[C@@H](OC(=O)Nc1c(-c2ccc(-c3ccc(C4(C(=O)O)CC4)cc3)cc2)cnn1C)c1ccccc1,Not Active,Not Active,2.6 nM,21 nM,–,–,–
C[C@H](OC(=O)Nc1c(-c2ccc(-c3ccc(C4(C(=O)O)CC4)cc3)cc2)nnn1C)c1cccc(C(F)(F)F)c1,Not Active,Not Active,–,–,–,–,–
Cc1nnn(-c2ccc(-c3ccc(C4(C(=O)O)CC4)cc3)cc2)c1NC(=O)O[C@H](C)C(C)C,Not Active,Not Active,60 nM,–,17%,–,–
C[C@@H](OC(=O)Nc1nnn(C)c1-c1ccc(-c2ccc(C3(C(=O)O)CC3)cc2)cc1)c1ccccc1,Not Active,Not Active,–,–,10%,12%,–
C[C@@H](OC(=O)Nc1c(-c2ccc(-c3ccc(C4(C(=O)O)CC4)cc3)cc2)nnn1C)c1ccccc1,Not Active,Not Active,3 nM,–,–,–,–
Cn1ncc(-c2ccc(-c3ccc(C4(C(=O)O)CC4)cc3)cc2)c1NC(=O)OC1CCC1,Not Active,Not Active,192 nM,–,13.7%,–,–
CC[C@@H](C)OC(=O)Nc1c(-c2ccc(-c3ccc(C4(C(=O)O)CC4)cc3)cc2)cnn1C,Not Active,Not Active,48 nM,–,0%,–,–
CC(C)[C@@H](C)OC(=O)Nc1c(-c2ccc(-c3ccc(C4(C(=O)O)CC4)cc3)cc2)cnn1C,Not Active,Not Active,30 nM,–,9%,–,–
Cn1ncc(-c2ccc(-c3ccc(C4(C(=O)O)CC4)cc3)cc2)c1NC(=O)OC1COC1,Not Active,Not Active,–,–,0%,0%,–
CC(C)[C@@H](C)OC(=O)Nc1c(-c2ccc(-c3ccc(C4(C(=O)O)CC4)cc3)cc2)nnn1C,Not Active,Not Active,20 nM,–,24%,–,–
C[C@@H](OC(=O)Nc1cnnn1-c1ccc(-c2ccc(C3(C(=O)O)CC3)cc2)cc1)c1ccccc1,Not Active,Not Active,40 nM,–,23%,–,–
C[C@@H](OC(=O)Nc1c(-c2ccc(-c3ccc(C4(C(=O)NS(C)(=O)=O)CC4)cc3)cc2)nnn1C)c1ccccc1,Not Active,Not Active,4 nM,–,–,–,–
C[C@@H](OC(=O)Nc1c(-c2ccc(-c3ccc(C4(C(=O)NS(C)(=O)=O)CC4)cc3)cc2)nnn1C)c1cccc(C(F)(F)F)c1,Not Active,Not Active,331 nM,24 nM,–,–,inactive
Cc1nnn(-c2ccc(-c3ccc(C4(C(=O)O)CC4)cc3)cc2)c1NC(=O)O[C@H](C)c1cccc(C(F)(F)F)c1,Not Active,Not Active,1200 nM,–,–,–,–
Cc1nnn(-c2ccc(-c3ccc(C4(C(=O)O)CC4)cc3)cc2)c1NC(=O)O[C@H](C)c1ccccc1F,Not Active,Not Active,21 nM,–,42%,–,–
C[C@@H](OC(=O)Nc1c(-c2ccc(-c3ccc(CC(=O)O)cc3)cc2)cnn1C)c1ccccc1,Not Active,Not Active,47 nM,–,–,–,–
C[C@@H](OC(=O)Nc1c(-c2ccc(CC(=O)O)cc2)cnn1C)c1ccccc1,Not Active,Not Active,–,–,–,–,–
C[C@H](OC(=O)Nc1c(-c2ccccc2F)cnn1C)c1ccccc1Cl,Not Active,Not Active,–,–,–,–,–
C[C@@H](OC(=O)Nc1c(-c2ccc(-c3ccc(C4(C(=O)O)CC4)cc3)cc2F)nnn1C)c1ccccc1,Not Active,Not Active,2 nM,–,–,–,–

SMILES,inhibition (INH) [1],inhibition (INH) [2],IC50 [3],IC50 [4],inhibition [5],inhibition [6],inhibition [7]
CCOC(=O)C1(c2ccc(-c3ccc(-c4cnn(C)c4NC(=O)O[C@H](C)c4ccccc4)cc3)cc2)CC1,Not Active,Not Active,–,–,–,65%,–
Cc1nnn(-c2ccc(-c3ccc(C4(c5nnn[nH]5)CC4)cc3)cc2)c1NC(=O)O[C@H](C)c1ccccc1,Not Active,Not Active,105 nM,23 nM,28%,–,–
COc1ccc(-c2cnn(C)c2NC(=O)O[C@H](C)c2ccccc2)cc1,Not Active,Not Active,–,–,–,–,–
Cc1nnn(-c2ccc(-c3ccc(C4(C(=O)O)CC4)cc3)cc2)c1NC(=O)OC(C)C1CCC1 (racemic),Not Active,Not Active,189 nM,–,26%,–,–
Cc1nnn(-c2ccc(-c3ccc(CC(=O)O)cc3)cc2)c1NC(=O)O[C@H](C)c1ccccc1,Not Active,Not Active,–,–,3%,41%,–
Cc1nnn(-c2ccc(-c3ccc(C4(C(=O)NS(C)(=O)=O)CC4)cc3)cc2)c1NC(=O)O[C@H](C)c1ccccc1,Not Active,Not Active,60 nM,32 nM,7%,–,–
CC(OC(=O)Nc1c(-c2ccc(-c3ccc(C4(C(=O)O)CC4)cc3)cc2)cnn1C)c1ccc(F)cc1 (racemic),Not Active,Not Active,5 nM,–,–,–,–
Cc1nnn(-c2ccc(-c3ccc(C4(C(=O)O)CC4)cc3)cc2)c1NC(=O)OC(C)(C)C,Not Active,Not Active,1620 nM,–,0%,–,–
C[C@@H](OC(=O)Nc1c(-c2ccc(C3CCC(CC(=O)O)CC3)cc2)nnn1C)c1ccccc1 (mixture of isomers),Not Active,Not Active,7 nM,–,–,–,–
C[C@@H](OC(=O)Nc1c(-c2ccc(-c3ccc(CC(=O)O)cc3)cc2)nnn1C)c1ccccc1,Not Active,Not Active,60 nM,–,–,–,–
C[C@@H](OC(=O)Nc1c(-c2ccc(-c3ccc(C4(C(=O)O)CC4)cc3)cc2)cnn1C)c1ccccc1F,Not Active,Not Active,4.5 nM,–,–,–,–
C[C@@H](OC(=O)Nc1c(-c2ccc(-c3ccc(C4(C(=O)O)CC4)cc3)cc2)nnn1C)c1cccc(C(F)(F)F)c1,Not Active,Not Active,74 nM,17 nM,–,–,–
Cc1nnn(-c2ccc(-c3ccc(C4(C(=O)O)CC4)cc3)cc2)c1NC(=O)O[C@H](C)c1ccccc1C(F)(F)F,Not Active,Not Active,77 nM,–,55%,–,–
C[C@@H](OC(=O)Nc1c(-c2ccc(-c3ccccc3)cc2)cnn1C)c1ccccc1,Not Active,Not Active,–,–,–,–,–
C[C@@H](OC(=O)Nc1c(-c2ccc(-c3ccc(C4(C(=O)O)CC4)cc3)cc2)cnn1C)c1cccc(C(F)(F)F)c1,Not Active,Not Active,37 nM,41 nM,–,–,–
CC[C@@H](C)OC(=O)Nc1c(C)nnn1-c1ccc(-c2ccc(C3(C(=O)O)CC3)cc2)cc1,Not Active,Not Active,178 nM,–,0%,–,–
C[C@@H](OC(=O)Nc1c(-c2ccccc2)cnn1C)c1ccccc1,Not Active,Not Active,–,–,–,65%,–
C[C@@H](OC(=O)Nc1nncn1-c1ccc(-c2ccc(C3(C(=O)O)CC3)cc2)cc1)c1ccccc1,Not Active,Not Active,–,–,17%,11%,–
CCc1nnn(-c2ccc(-c3ccc(C4(C(=O)O)CC4)cc3)cc2)c1NC(=O)O[C@H](C)c1ccccc1,Not Active,Not Active,16 nM,42 nM,63%,–,–
